Measured values as given in publication PMC7115694 (European Journal of Medicinal Chemistry, 2010).
Marks after values point to notes of the source that are not given here.

Tests used:
Assay type in all cases: cell-based
[1] = tested on: Para-influenza-3 virus; test: organism not typed; conditions: Vero, read-out: EC50 Para-influenza-3 virus
[2] = tested on: Vero cells; test: Cytotoxicity in uninfected cell cultures; conditions: cell morphology
In short: (§1)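 Uninfected cell cultures are exposed to serial dilutions of test compound in parallel with the virus cytopathicity assays. Cells are examined microscopically. Minimum cytotoxic concentration is the lowest concentration causing a microscopically detectable alteration of normal cell morphology.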

[3] = tested on: S. aureus, B. subtilis and E. coli; test: Average antibacterial activity; conditions: average antibacterial activity (pMICsa + pMICbs + pMICec)/3
[4] = tested on: C. albicans and A. niger; test: Average antifungal activity; conditions: average antifungal activity (pMICca + pMICan)/2
[5] = tested on: Escherichia coli; test: MIC by tube dilution method; conditions: observed, E. coli, 37 °C 24 h
In short: (§2)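 Test compound is diluted in double strength nutrient broth (I.P.) by tube dilution, with ciprofloxacin as reference. Samples incubated at 37 °C for 24 h. MIC is the lowest concentration inhibiting microbial growth, transformed into pMIC for analysis.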

[6] = tested on: Bacillus subtilis; test: MIC by tube dilution method; conditions: observed, B. subtilis, 37 °C 24 h
In short: as §2

[7] = tested on: Aspergillus niger; test: MIC by tube dilution method; conditions: observed, A. niger, 25 °C 7 d
[8] = tested on: S. aureus, B. subtilis, E. coli, C. albicans and A. niger; test: Average antimicrobial activity; conditions: mean of five pMIC values
[9] = tested on: Candida albicans; test: MIC by tube dilution method; conditions: observed, C. albicans, 37 °C 48 h
[10] = tested on: Feline Herpes virus; test: organism not typed; conditions: CRFK, read-out: EC50 Feline Corona Virus
[11] = tested on: HEL cells; test: Cytotoxicity in uninfected cell cultures; conditions: microscopically detectable alteration of cell morphology
In short: as §1

[12] = tested on: Staphylococcus aureus; test: MIC by tube dilution method; conditions: observed, S. aureus, 37 °C 24 h
[13] = tested on: Reovirus-1; test: organism not typed; conditions: Vero, read-out: EC50 Reovirus-1
[14] = tested on: HeLa cells; test: Cytotoxicity in uninfected cell cultures; conditions: cell morphology
In short: as §1

Structure (SMILES)	EC50 [1]	Minimum cytotoxic concentration [2]	pMICab [3]	pMICaf [4]	pMICec [5]	pMICbs [6]	pMICan [7]	pMICam [8]	pMICca [9]	EC50 [10]	Minimum cytotoxic concentration [11]	pMICsa [12]	EC50 [13]	Cytotoxicity Minimum cytotoxic concentration [14]
C=CC(=O)n1c(-c2ccc(S(=O)(=O)O)cc2)nc2ccccc21 [Compound 13]	> 100 µg/mL	>100 µg/mL	2.02	1.27	2.32	2.02	1.12	1.72	1.42	> 20 µg/mL	100 µg/mL	1.72	> 100 µg/mL	>100 µg/mL
OC(Cn1cncn1)(Cn1cncn1)c1ccc(F)cc1F [Fluconazole, fluconazole, reference compound]				2.64			2.64**		2.64**					
O=C(c1ccccc1Cl)n1c(-c2ccc(S(=O)(=O)O)cc2)nc2ccccc21 [Compound 4]	> 100 µg/mL	>100 µg/mL	2.11	1.37	2.42	1.82	1.22	1.81	1.52	> 100 µg/mL	>100 µg/mL	2.09	> 100 µg/mL	>100 µg/mL
CCCCCCCC/C=C/CCCCCCCC(=O)n1c(-c2ccc(S(=O)(=O)O)cc2)nc2ccccc21 [Compound 18, 4-(1-octadec-9-enoyl-1H-benzoimidazol-2-yl)-benzenesulfonic acid]	> 100 µg/mL	>100 µg/mL	2.11	1.79	1.85	2.24	1.63	1.98	1.94	> 100 µg/mL	>100 µg/mL	2.24	> 100 µg/mL	>100 µg/mL
O=C(c1cccc(O)c1)n1c(-c2ccc(S(=O)(=O)O)cc2)nc2ccccc21 [Compound 6]	> 100 µg/mL	>100 µg/mL	2.22	1.35	2.40	2.15	1.20	1.87	1.50	> 100 µg/mL	>100 µg/mL	2.10	> 100 µg/mL	>100 µg/mL
C=C(C)C(=O)n1c(-c2ccc(S(=O)(=O)O)cc2)nc2ccccc21 [Compound 14]	> 100 µg/mL	>100 µg/mL	1.84	1.29	2.04	1.74	1.14	1.62	1.44	> 100 µg/mL	>100 µg/mL	1.74	> 100 µg/mL	>100 µg/mL
Nc1ccc(C(=O)n2c(-c3ccc(S(=O)(=O)O)cc3)nc3ccccc32)cc1 [Compound 3]	> 100 µg/mL	>100 µg/mL	2.00	1.35	2.10	1.80	1.50	1.74	1.20	> 100 µg/mL	>100 µg/mL	2.10	> 100 µg/mL	>100 µg/mL
C/C=C/C(=O)n1c(-c2ccc(S(=O)(=O)O)cc2)nc2ccccc21 [Compound 12]	> 100 µg/mL	>100 µg/mL	1.85	1.14	1.85	1.85	0.84	1.57	1.44	> 100 µg/mL	>100 µg/mL	1.85	> 100 µg/mL	>100 µg/mL
O=C(c1ccc([N+](=O)[O-])cc1)n1c(-c2ccc(S(=O)(=O)O)cc2)nc2ccccc21 [Compound 9, 4-[1-(4-Nitrobenzoyl)-1H-benzoimidazol-2-yl]-benzenesulfonic acid]	> 100 µg/mL	>100 µg/mL	2.43	1.83	2.43	2.43	1.53	2.19	2.13	> 100 µg/mL	>100 µg/mL	2.43	> 100 µg/mL	>100 µg/mL
O=C(c1ccc(O)cc1O)n1c(-c2ccc(S(=O)(=O)O)cc2)nc2ccccc21 [Compound 7]	> 100 µg/mL	>100 µg/mL	2.32	1.37	2.42	2.42	1.22	1.94	1.52	> 100 µg/mL	100 µg/mL	2.12	> 100 µg/mL	>100 µg/mL
Nc1ccccc1C(=O)n1c(-c2ccc(S(=O)(=O)O)cc2)nc2ccccc21 [Compound 1]	> 4 µg/mL		2.08	1.60	2.40	2.03	1.50	1.89	1.70	> 4 µg/mL	>100 µg/mL	1.80	> 4 µg/mL	≥20 µg/mL
O=C(c1ccccc1O)n1c(-c2ccc(S(=O)(=O)O)cc2)nc2ccccc21 [Compound 16]	> 100 µg/mL	>100 µg/mL	2.15	1.50	2.26	2.10	1.50	1.89	1.50	> 100 µg/mL	>100 µg/mL	2.10	> 100 µg/mL	>100 µg/mL
O=C(O)c1cn(C2CC2)c2cc(N3CCNCC3)c(F)cc2c1=O [Ciprofloxacin, ciprofloxacin, reference compound]			2.61		2.61*	2.61*						2.61*		
